One test deals with HepG2. Kind of test: Cytotoxicity against human HepG2 cells by MTT assay. Type of test: functional, cell-based. The essentials: (§1)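 HepG2 (hepatoma line HA22T) and KB (epidermoid carcinoma, CCRC 60017) cells seeded at (1-1.5) × 10^4/mL and incubated overnight at 37 °C in 5% CO₂. On day 3, MTT (5 mg/mL solution) was added for 4 h, then formazan was dissolved in DMSO and read spectrophotometrically.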

Another test relates to KB. Nature of the test: Cytotoxicity against human KB cells by MTT assay. It counts as functional, cell-based. The essentials:
as §1

The structures appear in SMILES notation. Bounds are passed on as bounds.

With `COc1c(O)ccc(C=O)c1OC`, the IC50 in the test on HepG2 and in the test on KB was more than 100 µM throughout.
For `CC1(C)C=Cc2c(cc(O)c3c(=O)c(O)c(-c4ccc(O)cc4)oc23)O1` [CITRUSINOL], the results for the IC50 in the test with HepG2 and with KB were 43.3 µM and 42.3 µM, respectively.
Taken in the same sequence, the figures for `COc1c(O)ccc(/C=C\Cc2ccc(O)cc2)c1OC` [PULCHELSTYRENE A] were more than 100 µM and more than 100 µM.
For the compound `COc1cc(C/C=C\c2ccc(O)c(OC)c2OC)ccc1O` [PULCHELSTYRENE B], the results for the IC50 in the test with HepG2 and in the test on KB were more than 100 µM and 55.6 µM, respectively.
For `COc1cc(C/C=C/c2ccc(OC)c(O)c2OC)ccc1O` [PULCHELSTYRENE C], the IC50 in the test on HepG2 is more than 100 µM; with KB, 39.8 µM.
Take `COc1cc2c(c(OC)c1O)C=CCC21C=CC(=O)C=C1` [PULCHELSTYRENE D]: the IC50 with HepG2 and with KB was more than 100 µM throughout.
Regarding `CC1(C)C=Cc2c(cc(O)c3c2O[C@H](c2ccc(O)cc2)[C@@H](O)C3=O)O1` [YUKOVANOL], the half-inhibitory concentration (IC50) in the test with HepG2 and in the test on KB was more than 100 µM throughout.

The record behind these values is ChEMBL document CHEMBL1158773, “Cinnamylphenols from Phyllodium pulchellum” (J Nat Prod, 2005).
